Assay results: ChEMBL document CHEMBL4622985, “Design, Synthesis, and Pharmacological Characterization of Heterobivalent Ligands for the Putative 5-HT2A/mGlu2 Receptor Complex” (J Med Chem, 2020)

molecular target: T1, 5-hydroxytryptamine receptor 2A/Metabotropic glutamate receptor 2 (Homo sapiens, UniProt P28223+Q14416); assay: Displacement of [3H]-ketanserin from human 5HT2A/mGlu2 receptor expressed in HEK293 cell membranes incubated for 2 hrs by scintillation counting method; conditions: read-out: Ki
T1 sequence (P28223 whole entry): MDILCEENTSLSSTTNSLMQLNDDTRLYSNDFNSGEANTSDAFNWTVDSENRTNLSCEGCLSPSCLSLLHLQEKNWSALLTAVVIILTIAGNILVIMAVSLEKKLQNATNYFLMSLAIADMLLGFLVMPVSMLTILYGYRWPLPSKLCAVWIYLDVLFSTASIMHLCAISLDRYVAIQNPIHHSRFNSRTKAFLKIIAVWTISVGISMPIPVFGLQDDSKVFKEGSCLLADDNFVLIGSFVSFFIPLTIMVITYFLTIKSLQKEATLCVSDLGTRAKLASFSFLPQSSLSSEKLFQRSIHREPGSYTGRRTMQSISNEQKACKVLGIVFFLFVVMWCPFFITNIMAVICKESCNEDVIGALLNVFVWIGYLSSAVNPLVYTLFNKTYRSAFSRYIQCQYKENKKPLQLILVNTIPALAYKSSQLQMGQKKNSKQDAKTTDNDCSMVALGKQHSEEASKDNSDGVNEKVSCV
T1 sequence (Q14416 whole entry): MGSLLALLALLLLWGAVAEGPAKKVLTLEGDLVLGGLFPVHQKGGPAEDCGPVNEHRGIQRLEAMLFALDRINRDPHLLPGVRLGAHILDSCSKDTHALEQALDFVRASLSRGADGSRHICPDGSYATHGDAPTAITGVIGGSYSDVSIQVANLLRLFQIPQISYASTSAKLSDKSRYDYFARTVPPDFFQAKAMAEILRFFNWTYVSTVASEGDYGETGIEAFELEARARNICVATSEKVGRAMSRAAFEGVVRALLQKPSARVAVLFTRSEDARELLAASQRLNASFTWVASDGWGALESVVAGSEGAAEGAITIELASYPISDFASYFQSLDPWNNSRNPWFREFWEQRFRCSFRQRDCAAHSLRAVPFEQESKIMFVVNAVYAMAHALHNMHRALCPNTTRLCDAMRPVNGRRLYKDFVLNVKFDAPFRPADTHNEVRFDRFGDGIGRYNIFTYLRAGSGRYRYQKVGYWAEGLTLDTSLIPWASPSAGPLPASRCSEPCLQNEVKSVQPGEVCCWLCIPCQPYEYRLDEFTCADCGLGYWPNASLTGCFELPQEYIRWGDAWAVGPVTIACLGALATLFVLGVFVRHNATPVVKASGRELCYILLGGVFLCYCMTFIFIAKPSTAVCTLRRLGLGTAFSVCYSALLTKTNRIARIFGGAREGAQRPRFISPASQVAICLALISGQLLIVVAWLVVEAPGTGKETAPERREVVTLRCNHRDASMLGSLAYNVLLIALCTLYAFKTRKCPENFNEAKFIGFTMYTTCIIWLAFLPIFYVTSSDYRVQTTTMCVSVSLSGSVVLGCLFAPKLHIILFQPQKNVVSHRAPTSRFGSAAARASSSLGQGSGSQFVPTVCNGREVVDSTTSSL
Method in brief: (§1)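 Membranes from stable HEK293 lines were homogenized and centrifuged twice at 50.000g, 4 °C, then resuspended in 50 mM Tris-HCl, 10 mM MgCl2, 0.1 mM EDTA, pH 7.4. Competition used fixed [3H]ketanserin ~1.5 nM (1.3−1.8 nM) against varied test compound, with bound/free kept <10%. Incubation ran 2 h at rt with shaking, followed by GF/C filtration. Ki was obtained by Cheng−Prusoff using saturation KD. Three independent experiments, each in duplicate.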

Row | SMILES | Ki
1 | COc1cccc(C(=O)C2CCN(CCc3ccc(F)cc3)CC2)c1OC | 0.003 µM
2 | COc1c(OCCOCCOCCOCCOc2ccc(C3CCN(c4ccn5c(CC6CC6)nnc5c4Cl)CC3)cc2)cccc1C(=O)C1CCN(CCc2ccc(F)cc2)CC1 | 0.1 µM
3 | COc1c(OCCOCCOCCOCCOCCOCCOc2ccc(C3CCN(c4ccn5c(CC6CC6)nnc5c4Cl)CC3)cc2)cccc1C(=O)C1CCN(CCc2ccc(F)cc2)CC1 | 0.12 µM
4 | COc1c(OCCOCCOCCOc2ccc(C3CCN(c4ccn5c(CC6CC6)nnc5c4Cl)CC3)cc2)cccc1C(=O)C1CCN(CCc2ccc(F)cc2)CC1 | 0.84 µM

molecular target: T1, 5-hydroxytryptamine receptor 2A/Metabotropic glutamate receptor 2; assay: Agonist activity at human 5HT2A/mGlu2 receptor expressed in HEK293 cells co-expressing Gqo5 assessed as increase in intracellular Ca2+ mobilization incubated for 1 hr by Fluo-4 dye based fluorescence assay; format: functional, cell-based; conditions: read-out: EC50

Row | SMILES | EC50
5 | COc1cccc(C(=O)C2CCN(CCc3ccc(F)cc3)CC2)c1OC | > 50 µM
6 | COc1ccccc1C1CCN(c2ccn3c(CC4CC4)nnc3c2Cl)CC1 | 0.21 µM
7 | COc1c(OCCOCCOCCOCCOc2ccc(C3CCN(c4ccn5c(CC6CC6)nnc5c4Cl)CC3)cc2)cccc1C(=O)C1CCN(CCc2ccc(F)cc2)CC1 | 10 to 50 µM
8 | COc1c(OCCOCCOCCOCCOCCOCCOc2ccc(C3CCN(c4ccn5c(CC6CC6)nnc5c4Cl)CC3)cc2)cccc1C(=O)C1CCN(CCc2ccc(F)cc2)CC1 | 10 to 50 µM
9 | COc1c(OCCOCCOCCOc2ccc(C3CCN(c4ccn5c(CC6CC6)nnc5c4Cl)CC3)cc2)cccc1C(=O)C1CCN(CCc2ccc(F)cc2)CC1 | 10 to 50 µM
10 | COc1c(O)cccc1C(=O)C1CCN(CCc2ccc(F)cc2)CC1 | > 50 µM

same assay, conditions: read-out: pEC50 (converted)

Row | SMILES | EC50
11 | COc1cccc(C(=O)C2CCN(CCc3ccc(F)cc3)CC2)c1OC | > 50.1 µM
12 | COc1c(O)cccc1C(=O)C1CCN(CCc2ccc(F)cc2)CC1 | > 50.1 µM

molecular target: T1, 5-hydroxytryptamine receptor 2A/Metabotropic glutamate receptor 2; assay: Antagonist activity at human 5HT2A/mGlu2 receptor expressed in HEK293 cells co-expressing Gqo5 assessed as inhibition of 5HT-induced intracellular Ca2+ mobilization incubated for 1 hr by Fluo-4 dye based fluorescence assay 5HT2A_HUMAN/GRM2_HUMAN P28223/Q14416; format: functional, cell-based; conditions: not given

Row | SMILES | IC50
13 | COc1cccc(C(=O)C2CCN(CCc3ccc(F)cc3)CC2)c1OC | 0.0054 µM
14 | COc1c(OCCOCCOCCOCCOc2ccc(C3CCN(c4ccn5c(CC6CC6)nnc5c4Cl)CC3)cc2)cccc1C(=O)C1CCN(CCc2ccc(F)cc2)CC1 | 0.8 µM
15 | COc1c(OCCOCCOCCOCCOCCOCCOc2ccc(C3CCN(c4ccn5c(CC6CC6)nnc5c4Cl)CC3)cc2)cccc1C(=O)C1CCN(CCc2ccc(F)cc2)CC1 | 0.42 µM
16 | COc1c(OCCOCCOCCOc2ccc(C3CCN(c4ccn5c(CC6CC6)nnc5c4Cl)CC3)cc2)cccc1C(=O)C1CCN(CCc2ccc(F)cc2)CC1 | 9.9 µM
17 | COc1c(O)cccc1C(=O)C1CCN(CCc2ccc(F)cc2)CC1 | 0.022 µM

molecular target: T2, 5-hydroxytryptamine receptor 2A (Homo sapiens, UniProt P28223); assay: Antagonist activity at human 5HT2A receptor expressed in HEK293 cells assessed as inhibition of 5HT-induced intracellular Ca2+ mobilization incubated for 1 hr by Fluo-4 dye based fluorescence assay; format: functional, cell-based; conditions: read-out: IC50
T2 sequence (P28223 whole entry): as the sequence (P28223 whole entry) above

Row | SMILES | IC50
18 | COc1cccc(C(=O)C2CCN(CCc3ccc(F)cc3)CC2)c1OC | 0.00081 µM
19 | COc1ccccc1C1CCN(c2ccn3c(CC4CC4)nnc3c2Cl)CC1 | 1.3 µM
20 | COc1c(OCCOCCOCCOCCOc2ccc(C3CCN(c4ccn5c(CC6CC6)nnc5c4Cl)CC3)cc2)cccc1C(=O)C1CCN(CCc2ccc(F)cc2)CC1 | 0.28 µM
21 | COc1c(OCCOCCOCCOCCOCCOCCOc2ccc(C3CCN(c4ccn5c(CC6CC6)nnc5c4Cl)CC3)cc2)cccc1C(=O)C1CCN(CCc2ccc(F)cc2)CC1 | 0.27 µM
22 | COc1c(OCCOCCOCCOc2ccc(C3CCN(c4ccn5c(CC6CC6)nnc5c4Cl)CC3)cc2)cccc1C(=O)C1CCN(CCc2ccc(F)cc2)CC1 | 1.2 µM
23 | COc1c(O)cccc1C(=O)C1CCN(CCc2ccc(F)cc2)CC1 | 0.011 µM

same assay, conditions: read-out: pIC50 (converted)

Row | SMILES | IC50
24 | COc1c(OCCOCCOCCOCCOc2ccc(C3CCN(c4ccn5c(CC6CC6)nnc5c4Cl)CC3)cc2)cccc1C(=O)C1CCN(CCc2ccc(F)cc2)CC1 | 0.288 µM

molecular target: T1, 5-hydroxytryptamine receptor 2A/Metabotropic glutamate receptor 2; assay: Antagonist activity at human 5HT2A/mGlu2 receptor expressed in HEK293 cells assessed as inhibition of 5HT-induced intracellular Ca2+ mobilization incubated for 1 hr by Fluo-4 dye based fluorescence assay 5HT2A_HUMAN/GRM2_HUMAN P28223/Q14416; format: functional, cell-based; conditions: read-out: IC50

Row | SMILES | IC50
25 | COc1cccc(C(=O)C2CCN(CCc3ccc(F)cc3)CC2)c1OC | 0.0062 µM
26 | COc1ccccc1C1CCN(c2ccn3c(CC4CC4)nnc3c2Cl)CC1 | 10 µM
27 | COc1c(OCCOCCOCCOCCOc2ccc(C3CCN(c4ccn5c(CC6CC6)nnc5c4Cl)CC3)cc2)cccc1C(=O)C1CCN(CCc2ccc(F)cc2)CC1 | 1.7 µM
28 | COc1c(OCCOCCOCCOCCOCCOCCOc2ccc(C3CCN(c4ccn5c(CC6CC6)nnc5c4Cl)CC3)cc2)cccc1C(=O)C1CCN(CCc2ccc(F)cc2)CC1 | 0.51 µM
29 | COc1c(OCCOCCOCCOc2ccc(C3CCN(c4ccn5c(CC6CC6)nnc5c4Cl)CC3)cc2)cccc1C(=O)C1CCN(CCc2ccc(F)cc2)CC1 | 7.9 µM
30 | COc1c(O)cccc1C(=O)C1CCN(CCc2ccc(F)cc2)CC1 | 0.0092 µM

same assay, conditions: read-out: pIC50 (converted)

Row | SMILES | IC50
31 | COc1c(OCCOCCOCCOCCOc2ccc(C3CCN(c4ccn5c(CC6CC6)nnc5c4Cl)CC3)cc2)cccc1C(=O)C1CCN(CCc2ccc(F)cc2)CC1 | 1.55 µM

molecular target: T1, 5-hydroxytryptamine receptor 2A/Metabotropic glutamate receptor 2; assay: Positive modulator activity at human 5HT2A/mGlu2 receptor expressed in HEK293 cells co-expressing Gqo5 assessed as increase in intracellular Ca2+ mobilization incubated for 1 hr by Fluo-4 dye based fluorescence assay 5HT2A_HUMAN/GRM2_HUMAN P28223/Q14416; format: functional, cell-based; conditions: not given

Row | SMILES | EC50
32 | COc1ccccc1C1CCN(c2ccn3c(CC4CC4)nnc3c2Cl)CC1 | 0.019 µM

molecular target: T2, 5-hydroxytryptamine receptor 2A; assay: Displacement of [3H]-ketanserin from human HT2A receptor expressed in HEK293 cell membranes incubated for 2 hrs by scintillation counting method; conditions: read-out: Ki; method in brief: as §1

Row | SMILES | Ki
33 | COc1cccc(C(=O)C2CCN(CCc3ccc(F)cc3)CC2)c1OC | 0.00052 µM
34 | COc1c(OCCOCCOCCOCCOc2ccc(C3CCN(c4ccn5c(CC6CC6)nnc5c4Cl)CC3)cc2)cccc1C(=O)C1CCN(CCc2ccc(F)cc2)CC1 | 0.033 µM
35 | COc1c(OCCOCCOCCOCCOCCOCCOc2ccc(C3CCN(c4ccn5c(CC6CC6)nnc5c4Cl)CC3)cc2)cccc1C(=O)C1CCN(CCc2ccc(F)cc2)CC1 | 0.1 µM
36 | COc1c(OCCOCCOCCOc2ccc(C3CCN(c4ccn5c(CC6CC6)nnc5c4Cl)CC3)cc2)cccc1C(=O)C1CCN(CCc2ccc(F)cc2)CC1 | 0.36 µM

molecular target: T3, Metabotropic glutamate receptor 2 (Homo sapiens, UniProt Q14416); assay: Positive modulator activity at human mGlu2 receptor expressed in HEK293 cells co-expressing Gqo5 assessed as increase in intracellular Ca2+ mobilization incubated for 1 hr in presence of EC20 glutamate by Fluo-4 dye based fluorescence assay; format: functional, cell-based; conditions: read-out: EC50
T3 sequence (Q14416 whole entry): as the sequence (Q14416 whole entry) above

Row | SMILES | EC50
37 | COc1cccc(C(=O)C2CCN(CCc3ccc(F)cc3)CC2)c1OC | > 50 µM
38 | COc1ccccc1C1CCN(c2ccn3c(CC4CC4)nnc3c2Cl)CC1 | 0.0052 µM
39 | COc1c(OCCOCCOCCOCCOc2ccc(C3CCN(c4ccn5c(CC6CC6)nnc5c4Cl)CC3)cc2)cccc1C(=O)C1CCN(CCc2ccc(F)cc2)CC1 | 0.33 µM
40 | COc1c(OCCOCCOCCOCCOCCOCCOc2ccc(C3CCN(c4ccn5c(CC6CC6)nnc5c4Cl)CC3)cc2)cccc1C(=O)C1CCN(CCc2ccc(F)cc2)CC1 | 0.53 µM
41 | COc1c(OCCOCCOCCOc2ccc(C3CCN(c4ccn5c(CC6CC6)nnc5c4Cl)CC3)cc2)cccc1C(=O)C1CCN(CCc2ccc(F)cc2)CC1 | 0.32 µM
42 | COc1c(O)cccc1C(=O)C1CCN(CCc2ccc(F)cc2)CC1 | > 50 µM

same assay, conditions: read-out: pEC50 (converted)

Row | SMILES | EC50
43 | COc1cccc(C(=O)C2CCN(CCc3ccc(F)cc3)CC2)c1OC | > 50.1 µM
44 | COc1c(O)cccc1C(=O)C1CCN(CCc2ccc(F)cc2)CC1 | > 50.1 µM

molecular target: T1, 5-hydroxytryptamine receptor 2A/Metabotropic glutamate receptor 2; assay: Antagonist activity at human 5HT2A/mGlu2 receptor expressed in HEK293 cells co-expressing Gqo5 assessed as inhibition of glutamate-induced intracellular Ca2+ mobilization incubated for 1 hr by Fluo-4 dye based fluorescence assay 5HT2A_HUMAN/GRM2_HUMAN P28223/Q14416; format: functional, cell-based; conditions: not given

Row | SMILES | IC50
45 | COc1cccc(C(=O)C2CCN(CCc3ccc(F)cc3)CC2)c1OC | 0.024 µM
46 | COc1c(OCCOCCOCCOCCOc2ccc(C3CCN(c4ccn5c(CC6CC6)nnc5c4Cl)CC3)cc2)cccc1C(=O)C1CCN(CCc2ccc(F)cc2)CC1 | 0.99 µM
47 | COc1c(OCCOCCOCCOCCOCCOCCOc2ccc(C3CCN(c4ccn5c(CC6CC6)nnc5c4Cl)CC3)cc2)cccc1C(=O)C1CCN(CCc2ccc(F)cc2)CC1 | 0.89 µM
48 | COc1c(OCCOCCOCCOc2ccc(C3CCN(c4ccn5c(CC6CC6)nnc5c4Cl)CC3)cc2)cccc1C(=O)C1CCN(CCc2ccc(F)cc2)CC1 | 5.3 µM
49 | COc1c(O)cccc1C(=O)C1CCN(CCc2ccc(F)cc2)CC1 | 0.023 µM

molecular target: T1, 5-hydroxytryptamine receptor 2A/Metabotropic glutamate receptor 2; assay: Displacement of [3H]-ketanserin from human 5HT2A/mGlu2 receptor expressed in HEK293 cell co-expressing Gqo5 membranes incubated for 2 hrs by scintillation counting method; format: cell-based; conditions: read-out: Ki; method in brief: as §1

Row | SMILES | Ki
50 | COc1cccc(C(=O)C2CCN(CCc3ccc(F)cc3)CC2)c1OC | 0.0087 µM
51 | COc1c(OCCOCCOCCOCCOc2ccc(C3CCN(c4ccn5c(CC6CC6)nnc5c4Cl)CC3)cc2)cccc1C(=O)C1CCN(CCc2ccc(F)cc2)CC1 | 0.11 µM
52 | COc1c(OCCOCCOCCOCCOCCOCCOc2ccc(C3CCN(c4ccn5c(CC6CC6)nnc5c4Cl)CC3)cc2)cccc1C(=O)C1CCN(CCc2ccc(F)cc2)CC1 | 0.19 µM
53 | COc1c(OCCOCCOCCOc2ccc(C3CCN(c4ccn5c(CC6CC6)nnc5c4Cl)CC3)cc2)cccc1C(=O)C1CCN(CCc2ccc(F)cc2)CC1 | 1.04 µM

molecular target: T3, Metabotropic glutamate receptor 2; assay: Agonist activity at human mGlu2 receptor expressed in HEK293 cells co-expressing Gqo5 assessed as increase in intracellular Ca2+ mobilization incubated for 1 hr by Fluo-4 dye based fluorescence assay; format: functional, cell-based; conditions: read-out: EC50

Row | SMILES | EC50
54 | COc1cccc(C(=O)C2CCN(CCc3ccc(F)cc3)CC2)c1OC | > 50 µM
55 | COc1ccccc1C1CCN(c2ccn3c(CC4CC4)nnc3c2Cl)CC1 | 0.037 µM
56 | COc1c(OCCOCCOCCOCCOc2ccc(C3CCN(c4ccn5c(CC6CC6)nnc5c4Cl)CC3)cc2)cccc1C(=O)C1CCN(CCc2ccc(F)cc2)CC1 | 0.55 µM
57 | COc1c(OCCOCCOCCOCCOCCOCCOc2ccc(C3CCN(c4ccn5c(CC6CC6)nnc5c4Cl)CC3)cc2)cccc1C(=O)C1CCN(CCc2ccc(F)cc2)CC1 | 1.2 µM
58 | COc1c(OCCOCCOCCOc2ccc(C3CCN(c4ccn5c(CC6CC6)nnc5c4Cl)CC3)cc2)cccc1C(=O)C1CCN(CCc2ccc(F)cc2)CC1 | 0.9 µM
59 | COc1c(O)cccc1C(=O)C1CCN(CCc2ccc(F)cc2)CC1 | > 50 µM

same assay, conditions: read-out: pEC50 (converted)

Row | SMILES | EC50
60 | COc1cccc(C(=O)C2CCN(CCc3ccc(F)cc3)CC2)c1OC | > 50.1 µM
61 | COc1ccccc1C1CCN(c2ccn3c(CC4CC4)nnc3c2Cl)CC1 | 0.0355 µM
62 | COc1c(O)cccc1C(=O)C1CCN(CCc2ccc(F)cc2)CC1 | > 50.1 µM
